Results from ChEMBL document CHEMBL1126041, “Leukotriene B4 receptor antagonists: the LY255283 series of hydroxyacetophenones” (J Med Chem, 1992).

Key:
[1] = molecular target: Leukotriene B4 receptor 1 (Homo sapiens) (UniProt Q15722); assay: Inhibition of binding of [3H]LTB4 to the leukotriene B4 receptor of human peripheral neutrophils (PMN) at a concentration of 10 uM.
Procedure, shortened: (§1)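 Neutrophils isolated by Ficoll-Hypaque centrifugation, dextran 70 sedimentation and hypotonic lysis (≥90% neutrophils, ≥90% viable), 2 × 10^7 cells/mL in Hank's balanced salt solution with 0.1% ovalbumin. Compound in DMSO plus 2.65 nM [3H]LTB4 (stock), 10 min at 4 °C. Cells spun through dibutyl/dinonyl phthalate (7:2), pellet counted by scintillation. Triplicate incubations averaged. Reported as % inhibition of specific binding; nonspecific binding taken with >2000-fold excess unlabeled LTB4.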

[2] = molecular target: Leukotriene B4 receptor 1 (Homo sapiens) (UniProt Q15722); assay: Inhibition of [3H]LTB4 binding to leukotriene B4 receptor from human peripheral neutrophils (PMN), at a concentration of 1 uM; procedure, shortened: as §1
[3] = molecular target: Leukotriene B4 receptor (Homo sapiens) (UniProt Q9NPC1+Q15722); assay: Inhibition of [3H]LTB4 binding to leukotriene B4 receptor of human peripheral neutrophils (PMN) at a concentration of 0.1 uM.; type: protein assay; procedure, shortened: as §1
Chain of Leukotriene B4 receptor (Homo sapiens) (Q15722 whole entry, looked up): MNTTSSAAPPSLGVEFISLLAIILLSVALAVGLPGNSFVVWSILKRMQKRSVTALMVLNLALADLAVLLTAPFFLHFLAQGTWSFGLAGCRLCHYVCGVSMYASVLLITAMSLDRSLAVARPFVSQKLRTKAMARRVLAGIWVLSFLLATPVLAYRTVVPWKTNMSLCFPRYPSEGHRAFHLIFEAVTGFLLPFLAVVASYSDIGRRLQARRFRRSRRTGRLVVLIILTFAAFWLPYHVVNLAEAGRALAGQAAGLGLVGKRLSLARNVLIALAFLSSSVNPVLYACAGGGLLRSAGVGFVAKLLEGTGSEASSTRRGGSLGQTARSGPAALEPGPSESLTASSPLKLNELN
Chain of Leukotriene B4 receptor (Homo sapiens) (Q9NPC1 whole entry, looked up): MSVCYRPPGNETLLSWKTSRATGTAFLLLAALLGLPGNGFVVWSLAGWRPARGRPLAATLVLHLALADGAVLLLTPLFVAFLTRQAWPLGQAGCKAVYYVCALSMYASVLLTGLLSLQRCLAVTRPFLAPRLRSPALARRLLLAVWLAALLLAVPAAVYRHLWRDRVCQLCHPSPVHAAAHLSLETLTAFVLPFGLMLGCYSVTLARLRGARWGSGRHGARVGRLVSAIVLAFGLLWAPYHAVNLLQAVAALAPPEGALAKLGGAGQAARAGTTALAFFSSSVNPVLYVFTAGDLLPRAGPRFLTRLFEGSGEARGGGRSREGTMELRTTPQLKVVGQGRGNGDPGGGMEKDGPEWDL

Chain of Leukotriene B4 receptor 1 (Homo sapiens) (Q15722 whole entry): as the sequence (Q15722 whole entry, looked up) above

Structure (SMILES)	inhibition [1]	inhibition [2]	inhibition [3]
CC(=O)c1cc(CO)c(OCCCCCCC#N)cc1O	40%	8%	–
CCCc1cc(C(C)=O)c(O)cc1OCCCCC(=O)O	11%	0%	–
C=CCc1cc(C(C)=O)c(O)cc1OCc1cccc(C#N)c1	71%	58%	25%
C=CCc1ccc(O)cc1OCCCCC#N	29%	9%	–
C=CCc1cc(C(C)=O)c(O)cc1OCCCCCC#N	81%	41%	–
CCc1cc(C(C)=O)c(O)cc1OCCCCC#N	92%	57%	–
C=CCc1cc(C(C)=O)c(OC)cc1OCCCCC#N	13%	8%	–
C=CCc1cc(C(C)=O)c(O)cc1OCCCCO	48%	9%	–
C=CCc1cc(C(C)=O)c(O)cc1OCCCCCC(N)=O	88%	37%	–
C=CCc1cc(C(C)=O)c(O)cc1OCCCC	32%	8%	–
C=CCc1cc(C(C)=O)c(O)cc1OCCCCCC(C)(C)O	98%	60%	–
CCc1cc(C(C)=O)c(O)cc1OCCCCCCCC(C)(C)c1nnn[nH]1	–	96%	49%
CCCCCc1cc(C(C)=O)c(O)cc1OCCCCC#N	31%	14%	–
CCc1cc(C(C)=O)c(O)cc1OCCCCCC(C)(C)c1nn[nH]n1	102%	93%	56%
CCc1cc(C(C)=O)c(O)cc1OCCCCCCCC(C)(C)C#N	66%	29%	6%
CC(=O)c1cc(C(C)(C)C)c(OCCCCCC(C)(C)C#N)cc1O	1%	2%	–
CCc1cc(C(C)=O)c(O)cc1OCCCCCC(C)(C)C(=O)O	104%	73%	20%
C=CCCCCOc1cc(O)c(C(C)=O)cc1CC=C	73%	27%	–
CCCc1cc(C(C)=O)ccc1OCCCCC#N	44%	19%	–
C=CCc1cc(C(C)=O)c(O)cc1OCCCC#N	47%	6%	–
CCCCc1cc(C(C)=O)c(O)cc1OCCCCC#N	41%	13%	–
C=CCc1cc(C(C)=O)c(O)cc1OCc1ccccc1C#N	47%	6%	–

Structure (SMILES)	inhibition [1]	inhibition [2]	inhibition [3]
C=CCc1cc(C(C)=O)c(O)cc1OCCCCC	60%	23%	–
C=CCc1cc(C(C)=O)c(O)cc1OCCCCC#N	92%	57%	–
CCCc1cc(C(C)=O)c(Cl)cc1OCCCCC#N	35%	13%	–
CC(=O)c1cc(C)c(OCCCCC#N)cc1O	79%	35%	–
C=CCc1cc(C(C)=O)c(O)cc1OCCCCCCCCCCC#N	50%	14%	–
C=CCc1cc(C(C)=O)c(O)cc1OCc1ccc(CC#N)cc1	30%	17%	–
CSCc1cc(C(C)=O)c(O)cc1OCCCCCCC#N	97%	64%	–
CCc1cc(C(C)=O)c(O)c(C)c1OCCCCCC(C)(C)c1nnn[nH]1	42%	9%	–
CCc1cc(C(C)=O)c(O)cc1OCc1ccc(C#N)cc1	7%	11%	0%
CCc1cc(C(C)=O)c(O)cc1OCCCC(C)(C)c1nnn[nH]1	100%	76%	28%
C=CCc1cc(C(C)=O)c(O)cc1OCCCCCC	50%	9%	–
CCc1cc(C(C)=O)c(O)cc1OCCCCN1CCOCC1	32%	9%	–
C=CCc1cc(C(C)=O)c(O)cc1OCC#N	20%	2%	–
CC(=O)c1cc(CC2CO2)c(OCCCCC#N)cc1O (stereo not drawn)	62%	24%	–
CCc1cc(C(C)=O)c(O)cc1OCCCCC(C)(C)C#N	79%	30%	5%
CCCc1cc(C(C)=O)c(O)cc1OCCCCC#N	84%	37%	–
C=CCc1cc(C(C)=O)c(O)cc1OCCCCCC(C)=O	98%	58%	–
CC(=O)c1cc(C(C)=O)c(OCCCCC#N)cc1O	8%	0%	–
C=CCc1cc(C(C)=O)c(O)cc1OCCCCCC(=O)NO	85%	28%	–
CCc1cc(C(C)=O)c(O)cc1OCCCCCC(C)(C)C#N	85%	53%	17%
CCc1cc(C(C)=O)c(O)cc1OCCCCCC[S+](C)[O-] (stereo not drawn)	92%	50%	–
CCc1cc(C(C)=O)c(O)cc1OCCCCCCC(=O)NC	97%	54%	–

Structure (SMILES)	inhibition [1]	inhibition [2]	inhibition [3]
CC(=O)c1cc(CC(C)O)c(OCCCCC#N)cc1O (stereo not drawn)	10%	6%	–
CCc1cc(C(C)=O)c(O)cc1OCCCC(C)(C)C#N	85%	46%	13%
C=CCc1cc(C(C)=O)c(O)cc1OCCCCCCC#N	97%	63%	–
CCc1cc(C(C)=O)c(O)cc1OCCCCCCC(C)(C)C#N	65%	30%	11%
CCCc1cc(C(C)=O)c(O)cc1OCCCCNC(C)=O	71%	23%	–
CCc1cc(C(C)=O)c(O)cc1OCCCC(C)(C)C(N)=O	92%	51%	16%
CCCc1cc(C(C)=O)c(O)cc1OCCCCN	6%	0%	–
CCCc1cc(C(C)=O)c(O)cc1OCCCCCC(=O)O	73%	24%	–
CCc1cc(C(C)=O)c(O)cc1OCCCCCCC(C)(C)c1nnn[nH]1	–	67%	13%
CCc1cc(C(C)=O)c(O)cc1OCCCCc1nnn[nH]1	49%	19%	–
CCc1cc(C(C)=O)c(O)cc1OCCCCCC(C)(C)c1nnn(C)n1	95%	66%	16%
C=CCc1cc(C(C)=O)c(O)cc1OCc1cccc(CC#N)c1	16%	0%	–
CCc1cc(C(C)=O)c(O)cc1OCCCCCCC(=O)Nc1nn[nH]n1	101%	83%	–
CCCc1c(OCCCCC#N)ccc(C(C)=O)c1O	0%	9%	–
C=CCc1cc(C(C)=O)c(O)cc1OCCCCCC(=O)N(C)C	92%	54%	–
CCc1cc(C(C)=O)c(O)cc1OCCCCCCC#N	103%	73%	–
CCc1cc(C(C)=O)c(O)cc1OCCCCCCC(=O)O	87%	38%	–
CCc1cc(C(C)=O)c(O)cc1OCCCCN(C)C	4%	3%	–
C=CCc1cc(C(C)=O)c(O)cc1OCCCCCCCCC#N	86%	50%	–
CCc1cc(C(C)=O)c(O)cc1OCCCCCCS(C)(=O)=O	99%	62%	–
C=CCc1cc(C(C)=O)c(O)cc1OCc1ccc(C#N)cc1	22%	28%	–
CCc1cc(C(C)=O)c(O)cc1OCCCCC(C)(C)c1nnn[nH]1	–	66%	17%

Structure (SMILES)	inhibition [1]	inhibition [2]	inhibition [3]
CCCc1cc(C(C)=O)c(O)c(CCC)c1OCCCCC#N	0%	0%	–
C=CCc1cc(C(C)=O)c(O)cc1OCCCCCCCC#N	88%	52%	–
C=CCc1cc(C(C)=O)c(O)cc1OCCCCCCC	31%	8%	–
CCCCCCc1cc(C(C)=O)c(O)cc1OCCCCC#N	51%	13%	–
CCC1(c2ccc(N)cc2)CCC(=O)NC1=O (stereo not drawn)	82%	29%	–
CCc1cc(C(C)=O)c(O)cc1OCCCCCC(C)(C)c1nnnn1C	99%	59%	14%
C=CCc1cc(C(=O)CC)c(O)cc1OCCCCC#N	77%	36%	–
CC(=O)c1cc(C=O)c(OCCCCC#N)cc1O	6%	3%	–
C=CCc1cc(C(=O)c2ccccc2)c(O)cc1OCCCCC#N	33%	5%	–
C=CCc1cc(C(=O)CCCCCCCCC)c(O)cc1OCCCCC#N	10%	7%	–
C#CCCCCOc1cc(O)c(C(C)=O)cc1CC=C	74%	29%	–
CCc1cc(C(C)=O)c(O)cc1OCCCCCn1cncn1	82%	30%	–
CCc1cc(C(C)=O)c(O)cc1OCCCC(C)(C)C(=O)O	89%	43%	12%
CCc1cc(C(C)=O)c(O)cc1OCCCCCCc1nnn[nH]1	91%	60%	–
COCc1cc(C(C)=O)c(O)cc1OCCCCCCC#N	47%	7%	–
CCc1cc(C(C)=O)c(O)cc1OCCCCCCC(=O)N(C)C	100%	61%	–
CCc1cc(C(C)=O)c(O)cc1OCc1ccc(C(=O)O)cc1	22%	0%	–
CC(=O)c1ccc(OCCCCC#N)cc1O	0%	0%	–
C=CCc1cc(C(C)=O)c(O)cc1OCCCCCC(=O)OC	106%	65%	–
CCc1cc(C(C)=O)c(O)cc1Oc1cccc(C#N)c1	11%	8%	–
CCc1cc(C(C)=O)c(O)cc1OCCCCCCSC	71%	14%	–
